According to ChEMBL document CHEMBL3102840, “Synthesis and anti-proliferative activity of aromatic substituted 5-((1-benzyl-1H-indol-3-yl)methylene)-1,3-dimethylpyrimidine-2,4,6(1H,3H,5H)-trione analogs against human tumor cell lines” (2014):

Key:
Assay type in all cases: functional
[1] = test system: TK-10; experiment: Cytotoxicity against human TK10 cells after 48 hrs by SRB assay; conditions: TK-10, 48 h
Summary of the method: (§1)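 Five-dose run from the sixty-line panel, at 10−4, 10−5, 10−6, 10−7 and 10−8 M. SRB-stain OD is read just before compound addition, after 48 hrs of exposure, and in vehicle controls, giving percentage growth; negative growth indicates cytotoxicity. GI50 is the concentration giving 50% reduction in net protein increase versus control cells. LC50 is the concentration lethal to 50% of cells.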

[2] = test system: NCI-H226; experiment: Cytotoxicity against human NCI-H226 cells assessed as growth inhibition at 10 uM after 48 hrs by SRB assay; conditions: NCI-H226, 48 h, read-out: GI
Summary of the method: (§2)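 Single-dose screen at 10µM across the sixty-cell-line panel. Percentage growth is derived from SRB-stain OD taken just before compound exposure, after 48 hrs exposure, and in vehicle-treated controls. Negative values indicate cytotoxicity.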

[3] = test system: MDA-MB-468; experiment: Cytotoxicity against human MDA-MB-468 cells assessed as growth inhibition at 10 uM after 48 hrs by SRB assay; conditions: MDA-MB-468, 48 h, read-out: GI; summary of the method: as §2
[4] = test system: TK-10; experiment: Cytotoxicity against human TK10 cells assessed as growth inhibition at 10 uM after 48 hrs by SRB assay; conditions: TK-10, 48 h, read-out: GI; summary of the method: as §2
[5] = test system: NCI-H226; experiment: Cytotoxicity against human NCI-H226 cells after 48 hrs by SRB assay; conditions: NCI-H226, 48 h; summary of the method: as §1
[6] = test system: SK-MEL-5; experiment: Cytotoxicity against human SK-MEL-5 cells after 48 hrs by SRB assay; conditions: SK-MEL-5, 48 h; summary of the method: as §1
[7] = test system: COLO 205; experiment: Cytotoxicity against human COLO205 cells after 48 hrs by SRB assay; conditions: COLO 205, 48 h; summary of the method: as §1
[8] = test system: SK-OV-3; experiment: Cytotoxicity against human SKOV3 cells after 48 hrs by SRB assay; conditions: SK-OV-3, 48 h; summary of the method: as §1
[9] = test system: T47D; experiment: Cytotoxicity against human T47D cells after 48 hrs by SRB assay; summary of the method: as §1
[10] = test system: MCF7; experiment: Cytotoxicity against human MCF7 cells after 48 hrs by SRB assay; conditions: MCF7, 48 h; summary of the method: as §1
[11] = test system: SN12C; experiment: Cytotoxicity against human SN12C cells after 48 hrs by SRB assay; summary of the method: as §1
[12] = test system: RXF 393; experiment: Cytotoxicity against human RXF393 cells after 48 hrs by SRB assay; conditions: RXF 393, 48 h; summary of the method: as §1
[13] = test system: NCI-H23; experiment: Cytotoxicity against human NCI-H23 cells after 48 hrs by SRB assay; conditions: NCI-H23, 48 h; summary of the method: as §1
[14] = test system: K562; experiment: Cytotoxicity against human K562 cells after 48 hrs by SRB assay; conditions: K562, 48 h; summary of the method: as §1
[15] = test system: A498; experiment: Cytotoxicity against human A498 cells assessed as growth inhibition at 10 uM after 48 hrs by SRB assay; conditions: A498, 48 h, read-out: GI; summary of the method: as §2
[16] = test system: HOP-62; experiment: Cytotoxicity against human HOP62 cells after 48 hrs by SRB assay; conditions: HOP-62, 48 h; summary of the method: as §1
[17] = test system: HCT-116; experiment: Cytotoxicity against human HCT116 cells after 48 hrs by SRB assay; conditions: HCT-116, 48 h; summary of the method: as §1
[18] = test system: SK-MEL-2; experiment: Cytotoxicity against human SK-MEL-2 cells after 48 hrs by SRB assay; conditions: SK-MEL-2, 48 h; summary of the method: as §1
[19] = test system: SF-295; experiment: Cytotoxicity against human SF295 cells after 48 hrs by SRB assay; conditions: SF-295, 48 h; summary of the method: as §1
[20] = test system: MDA-MB-468; experiment: Cytotoxicity against human MDA-MB-468 cells after 48 hrs by SRB assay; conditions: MDA-MB-468, 48 h; summary of the method: as §1
[21] = test system: MDA-MB-435; experiment: Cytotoxicity against human MDA-MB-435 cells after 48 hrs by SRB assay; conditions: MDA-MB-435, 48 h; summary of the method: as §1
[22] = test system: OVCAR-8; experiment: Cytotoxicity against human OVCAR8 cells after 48 hrs by SRB assay; conditions: OVCAR-8, 48 h; summary of the method: as §1
[23] = test system: A498; experiment: Cytotoxicity against human A498 cells after 48 hrs by SRB assay; conditions: A498, 48 h; summary of the method: as §1
[24] = test system: SNB-19; experiment: Cytotoxicity against human SNB19 cells after 48 hrs by SRB assay; conditions: SNB-19, 48 h; summary of the method: as §1
[25] = Cytotoxicity against human UACC257 cells after 48 hrs by SRB assay; conditions: UACC-257, 48 h; summary of the method: as §1
[26] = Cytotoxicity against human OVCAR5 cells after 48 hrs by SRB assay; conditions: OVCAR-5, 48 h; summary of the method: as §1
[27] = test system: SR; experiment: Cytotoxicity against human SR cells after 48 hrs by SRB assay; summary of the method: as §1
[28] = test system: SW-620; experiment: Cytotoxicity against human SW620 cells after 48 hrs by SRB assay; conditions: SW-620, 48 h; summary of the method: as §1
[29] = test system: BT-549; experiment: Cytotoxicity against human BT549 cells after 48 hrs by SRB assay; conditions: BT-549, 48 h; summary of the method: as §1
[30] = Cytotoxicity against human OVCAR5 cells assessed as growth inhibition at 10 uM after 48 hrs by SRB assay; conditions: OVCAR-5, 48 h, read-out: GI; summary of the method: as §2
[31] = Cytotoxicity against human NCI-ADR-RES cells after 48 hrs by SRB assay; summary of the method: as §1
[32] = test system: MDA-MB-231; experiment: Cytotoxicity against human MDA-MB-231 cells after 48 hrs by SRB assay; conditions: MDA-MB-231, 48 h; summary of the method: as §1
[33] = test system: 786-0; experiment: Cytotoxicity against human 786-0 cells after 48 hrs by SRB assay; conditions: 786-0, 48 h; summary of the method: as §1
[34] = test system: IGROV-1; experiment: Cytotoxicity against human IGROV1 cells after 48 hrs by SRB assay; conditions: IGROV-1, 48 h; summary of the method: as §1
[35] = test system: NCI-H460; experiment: Cytotoxicity against human NCI-H460 cells after 48 hrs by SRB assay; conditions: NCI-H460, 48 h; summary of the method: as §1
[36] = test system: LOX IMVI; experiment: Cytotoxicity against human LOXIMVI cells after 48 hrs by SRB assay; summary of the method: as §1
[37] = test system: UACC-62; experiment: Cytotoxicity against human UACC62 cells after 48 hrs by SRB assay; conditions: UACC-62, 48 h; summary of the method: as §1
[38] = read-out: LC50 (the source's name)

Structure (SMILES): COc1ccc(Cn2cc(C=C3C(=O)N(C)C(=O)N(C)C3=O)c3ccccc32)cc1
- GI50 [1]: 100 nM
- CC50 [1, 38]: 72.5 µM
- inhibition of growth at 10 µM [2]: -55%
- inhibition of growth at 10 µM [3]: -65%
- inhibition of growth at 10 µM [4]: -12%
- GI50 [5]: 1440 nM
- CC50 [5, 38]: 53.9 µM
- GI50 [6]: 5.08 µM
- LC50 [6]: 64.4 µM
- GI50 [7]: 630 nM
- CC50 [7, 38]: 45.3 µM
- GI50 [8]: 5.03 µM
- LC50 [8]: > 100 µM
- GI50 [9]: 3.53 µM
- LC50 [9]: > 100 µM
- GI50 [10]: 5.26 µM
- LC50 [10]: > 100 µM
- GI50 [11]: 12.5 µM
- CC50 [11, 38]: > 100 µM
- GI50 [12]: 14.8 µM
- LC50 (lethal concentration, 50%) [12]: > 100 µM
- GI50 [13]: 4.67 µM
- LC50 [13]: > 100 µM
- GI50 [14]: 2180 nM
- CC50 [14, 38]: > 100 µM
- inhibition of growth at 10 µM [15]: -92%
- GI50 [16]: 6.22 µM
- CC50 [16, 38]: > 100 µM
- GI50 [17]: 5.01 µM
- LC50 [17]: > 100 µM
- GI50 [18]: 2780 nM
- GI50 [19]: 1540 nM
- LC50 [19]: > 100 µM
- GI50 [20]: 40 nM
- LC50 [20]: 760 nM
- GI50 [21]: 3.29 µM
- LC50 [21]: > 100 µM
- GI50 [22]: 13.4 µM
- CC50 [22, 38]: 88.6 µM
- GI50 [23]: 60 nM
- LC50 [23]: 5.27 µM
- GI50 [24]: 15.8 µM
- LC50 [24]: > 100 µM
- GI50 [25]: 1540 nM
- CC50 [25, 38]: 38.2 µM
- GI50 [26]: 20 nM
- CC50 [26, 38]: > 100 µM
- GI50 [27]: 5.43 µM
- LC50 (lethal concentration, 50%) [27]: > 100 µM
- GI50 [28]: 6.89 µM
- CC50 [28, 38]: > 100 µM
- GI50 [29]: 4.94 µM
- CC50 [29, 38]: > 100 µM
- inhibition of growth at 10 µM [30]: -38%
- GI50 [31]: 3.59 µM
- CC50 [31, 38]: > 100 µM
- GI50 [32]: 5.86 µM
- CC50 [32, 38]: > 100 µM
- GI50 [33]: 11.2 µM
- LC50 [33]: > 100 µM
- GI50 [34]: 1930 nM
- CC50 [34, 38]: > 100 µM
- GI50 [35]: 810 nM
- CC50 [35, 38]: 82.8 µM
- GI50 [36]: 5.45 µM
- CC50 [36, 38]: > 100 µM
- GI50 [37]: 900 nM
- LC50 [37]: 68 µM

Structure (SMILES): COC(=O)c1ccc2c(c1)c(C=C1C(=O)N(C)C(=O)N(C)C1=O)cn2Cc1ccc(S(=O)(=O)c2ccccc2)cc1
- inhibition of growth at 10 µM [2]: 98%
- inhibition of growth at 10 µM [3]: 88%
- inhibition of growth at 10 µM [4]: 100%
- inhibition of growth at 10 µM [15]: 83%
- inhibition of growth at 10 µM [30]: 108%

Structure (SMILES): CN1C(=O)C(=Cc2cn(Cc3ccc(F)cc3)c3ccc(Cl)cc23)C(=O)N(C)C1=O
- inhibition of growth at 10 µM [2]: -79%
- inhibition of growth at 10 µM [3]: -70%
- inhibition of growth at 10 µM [4]: 19%
- inhibition of growth at 10 µM [15]: -95%
- inhibition of growth at 10 µM [30]: -19%

Structure (SMILES): COC(=O)c1ccc(Cn2cc(C=C3C(=O)N(C)C(=O)N(C)C3=O)c3cc(C(=O)OC)ccc32)cc1
- inhibition of growth at 10 µM [2]: 88%
- inhibition of growth at 10 µM [3]: 99%
- inhibition of growth at 10 µM [4]: 113%
- inhibition of growth at 10 µM [15]: 105%
- inhibition of growth at 10 µM [30]: 98%

Structure (SMILES): CN1C(=O)C(=Cc2cn(Cc3ccccc3Br)c3ccccc23)C(=O)N(C)C1=O
- inhibition of growth at 10 µM [2]: -32%
- inhibition of growth at 10 µM [3]: 56%
- inhibition of growth at 10 µM [4]: 105%
- inhibition of growth at 10 µM [15]: 74%
- inhibition of growth at 10 µM [30]: 75%

Structure (SMILES): CN1C(=O)C(=Cc2cn(Cc3ccc(C#N)cc3)c3ccccc23)C(=O)N(C)C1=O
- inhibition of growth at 10 µM [2]: -72%
- inhibition of growth at 10 µM [3]: -71%
- inhibition of growth at 10 µM [4]: 62%
- inhibition of growth at 10 µM [15]: 68%
- inhibition of growth at 10 µM [30]: 6%
